Measured values: ChEMBL document CHEMBL4602651, “Development of selective mono or dual PROTAC degrader probe of CDK isoforms” (Eur J Med Chem, 2020)
pIC50: −log10 of the molar value. Calls of active or inactive are those of the source. The rule behind the calls is not given here.

How the values were obtained:
[1] = molecular target: T1, Protein cereblon/Cyclin-dependent kinase 2/Cyclin-dependent kinase 9 (Homo sapiens, UniProt P24941+P50750+Q96SW2); assay: Protac activity at CRBN/CDK2/CDK9 in human HCT116 cells assessed as CDK2 degradation at 0.25 to 10 uM after 12 hrs by Westernblot analysis; assay type: cell-based; conditions: HCT-116
How it was run: (§1)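 22Rv1, HCT-116 (RPMI 1640, 10% FBS) and MCF-7 cells treated with degrader at indicated concentrations for 12 h. CDK2 and CDK9 blotted with β-tubulin loading control.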

[2] = tested on: L02; assay: Cytotoxicity against human LO2 cells assessed as reduction in cell viability after 5 days by CCK-8 assay; assay type: cell-based; conditions: L02, 120 h
How it was run: (§2)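 Cells seeded at 3 × 10^3 per well for 24 h, then dosed in 10-point, 3-fold serial dilution from 10 µM. CCK-8 added after 5 days, 4 h at 37 °C, absorbance at 450 nm. IC50 averaged from three separate determinations (at least two independent runs, duplicate wells). PC-3 grown in DMEM/F12 (1:1), LO2 in RPMI 1640, both with 10% FBS.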

[3] = tested on: PC-3; assay: Induction of cell cycle arrest in human PC3 cells assessed as accumulation at G2/M phase at 3 uM after 48 hrs by propidium iodide staining based flow cytometry (reference value: 22.24%); assay type: functional
[4] = molecular target: T1, Protein cereblon/Cyclin-dependent kinase 2/Cyclin-dependent kinase 9; assay: Protac activity at CRBN/CDK2/CDK9 in AR-negative human PC3 cells assessed as induction of CDK2 protein degradation at 500 nM after 4 hrs by Western blot analysis; assay type: cell-based; conditions: PC-3
How it was run: (§3)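 PC-3 cells treated with 500 nM degrader for varying times. Lysates blotted for CDK2, CDK4, CDK6, CDK9, c-Myc and Mcl-1, each at 1/1000 primary antibody, with β-tubulin reference and chemiluminescent detection.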

[5] = tested on: PC-3; assay: Induction of cell cycle arrest in human PC3 cells assessed as accumulation at G0/G1 phase at 3 uM after 48 hrs by propidium iodide staining based flow cytometry (reference value: 59.80%); assay type: functional
[6] = molecular target: T1, Protein cereblon/Cyclin-dependent kinase 2/Cyclin-dependent kinase 9; assay: Protac activity at CRBN/CDK2/CDK9 in AR-negative human PC3 cells assessed as induction of CDK9 protein degradation at 1 uM after 12 hrs by Western blot analysis; assay type: cell-based; conditions: PC-3
How it was run: (§4)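 PC-3 cells (5 × 10^5 per well) treated 12 h at single concentrations (50 nM, 500 nM, 1, 5 or 30 µM). RIPA lysates (50 µg) run on 10% SDS-PAGE and immunoblotted for CDK2, CDK5, CDK9 with β-tubulin loading control, then detected by chemiluminescence. Band intensities quantified densitometrically.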

[7] = tested on: PC-3; assay: Induction of cell cycle arrest in human PC3 cells assessed as accumulation at G0/G1 phase at 250 nM after 48 hrs by propidium iodide staining based flow cytometry (reference value: 59.80%); assay type: functional
[8] = molecular target: T1, Protein cereblon/Cyclin-dependent kinase 2/Cyclin-dependent kinase 9; assay: Protac activity at CRBN/CDK2/CDK9 in AR-negative human PC3 cells assessed as induction of CDK2 protein degradation at 1 uM after 12 hrs by Western blot analysis; assay type: cell-based; conditions: PC-3; how it was run: as §4
[9] = molecular target: Protein cereblon/Cyclin-dependent kinase 4 (Homo sapiens) (UniProt P11802+Q96SW2); assay: Protac activity at CRBN/CDK4 in AR-negative human PC3 cells assessed as induction of CDK4 protein degradation at 500 nM after 24 hrs by Western blot analysis; assay type: cell-based; conditions: PC-3; how it was run: as §3
[10] = tested on: PC-3; assay: Induction of cell cycle arrest in human PC3 cells assessed as accumulation at S phase at 250 nM after 48 hrs by propidium iodide staining based flow cytometry (reference value: 17.96%); assay type: functional
[11] = molecular target: T1, Protein cereblon/Cyclin-dependent kinase 2/Cyclin-dependent kinase 9; assay: Protac activity at CRBN/CDK2/CDK9 in AR-negative human PC3 cells assessed as reduction in c-Myc protein expression at 500 nM measured after 2 to 24 hrs by Western blot analysis; assay type: cell-based; conditions: PC-3; how it was run: as §3
[12] = molecular target: CDK9/cyclin T1 (Homo sapiens, UniProt P50750); assay: Inhibition of tracer K10 binding to NanoLuc-CDK9/Cyclin T1 (unknown origin) expressed in human HEK293 cells after 1 hr in presence of ATP by NanoBRET assay; assay type: cell-based
How it was run: (§5)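 Cell-based target engagement run by a contract lab. HEK293 cells pretreated with NanoBRET Tracer K-10, then exposed to compound for 1 h with 10 µM ATP, and BRET signal read. 10-point, 3-fold dilutions from 1 µM. Staurosporine reference used 4-fold dilutions from 20 µM. IC50 from sigmoidal dose-response fit.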

[13] = molecular target: CDK2/Cyclin A2 (Homo sapiens, UniProt P24941); assay: Inhibition of tracer K10 binding to NanoLuc-CDK2/Cyclin A (unknown origin) expressed in human HEK293 cells after 1 hr in presence of ATP by NanoBRET assay; assay type: cell-based; how it was run: as §5
[14] = molecular target: T1, Protein cereblon/Cyclin-dependent kinase 2/Cyclin-dependent kinase 9; assay: Protac activity at CRBN/CDK2/CDK9 in human 22Rv1 cells assessed as CDK2 degradation at 0.25 to 10 uM after 12 hrs by Westernblot analysis; assay type: cell-based; conditions: CWR22R; how it was run: as §1
[15] = tested on: PC-3; assay: Antiproliferative activity against AR-negative human PC3 cells assessed as reduction in cell viability after 5 days by CCK8 assay; assay type: functional, cell-based; conditions: PC-3, 120 h; how it was run: as §2
[16] = molecular target: T1, Protein cereblon/Cyclin-dependent kinase 2/Cyclin-dependent kinase 9; assay: Protac activity at CRBN/CDK2/CDK9 in AR-negative human PC3 cells assessed as induction of CDK9 protein degradation at 500 nM after 4 hrs by Western blot analysis relative to control; assay type: cell-based; conditions: PC-3; how it was run: as §3

Chain of CDK9/cyclin T1 (O60563 whole entry): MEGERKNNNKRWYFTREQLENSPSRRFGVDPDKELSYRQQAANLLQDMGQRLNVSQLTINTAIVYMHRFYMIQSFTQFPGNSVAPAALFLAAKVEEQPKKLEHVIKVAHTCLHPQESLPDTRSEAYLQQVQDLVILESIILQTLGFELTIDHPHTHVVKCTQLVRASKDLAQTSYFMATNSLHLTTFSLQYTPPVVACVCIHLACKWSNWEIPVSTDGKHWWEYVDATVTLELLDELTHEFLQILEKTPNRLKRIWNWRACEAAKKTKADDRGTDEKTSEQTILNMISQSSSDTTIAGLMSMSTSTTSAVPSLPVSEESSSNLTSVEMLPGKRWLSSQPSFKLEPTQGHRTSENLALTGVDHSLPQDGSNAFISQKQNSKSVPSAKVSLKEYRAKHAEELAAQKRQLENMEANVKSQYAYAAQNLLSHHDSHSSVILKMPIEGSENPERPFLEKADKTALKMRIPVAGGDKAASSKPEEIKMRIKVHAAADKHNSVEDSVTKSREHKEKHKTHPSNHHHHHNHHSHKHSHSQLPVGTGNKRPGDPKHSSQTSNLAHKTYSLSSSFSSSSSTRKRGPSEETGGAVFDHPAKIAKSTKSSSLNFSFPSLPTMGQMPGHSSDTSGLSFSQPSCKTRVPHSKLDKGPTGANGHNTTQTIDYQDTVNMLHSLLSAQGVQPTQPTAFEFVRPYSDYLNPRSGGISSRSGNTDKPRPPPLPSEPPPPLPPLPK
Chain of CDK9/cyclin T1 (P50750 whole entry): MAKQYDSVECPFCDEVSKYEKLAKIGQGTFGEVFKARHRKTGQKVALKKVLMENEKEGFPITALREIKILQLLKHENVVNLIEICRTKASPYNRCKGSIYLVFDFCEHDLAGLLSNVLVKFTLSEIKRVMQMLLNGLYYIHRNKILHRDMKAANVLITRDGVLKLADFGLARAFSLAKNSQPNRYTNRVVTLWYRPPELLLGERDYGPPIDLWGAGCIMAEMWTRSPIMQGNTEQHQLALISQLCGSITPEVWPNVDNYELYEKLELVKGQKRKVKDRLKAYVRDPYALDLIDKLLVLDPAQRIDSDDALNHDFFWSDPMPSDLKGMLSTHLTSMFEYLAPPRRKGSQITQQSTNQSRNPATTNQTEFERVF
Chain of Protein cereblon/Cyclin-dependent kinase 4 (Homo sapiens) (P11802 2-303 limits assumed): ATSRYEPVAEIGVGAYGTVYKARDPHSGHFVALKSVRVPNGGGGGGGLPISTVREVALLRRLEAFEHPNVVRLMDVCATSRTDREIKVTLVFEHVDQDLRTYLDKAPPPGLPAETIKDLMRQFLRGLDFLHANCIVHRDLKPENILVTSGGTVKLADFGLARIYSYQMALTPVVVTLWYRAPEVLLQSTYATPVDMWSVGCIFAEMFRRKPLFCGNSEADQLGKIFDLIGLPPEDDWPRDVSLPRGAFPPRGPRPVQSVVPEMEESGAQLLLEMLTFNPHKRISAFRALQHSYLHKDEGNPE
Chain of Protein cereblon/Cyclin-dependent kinase 4 (Homo sapiens) (Q96SW2 whole entry partner): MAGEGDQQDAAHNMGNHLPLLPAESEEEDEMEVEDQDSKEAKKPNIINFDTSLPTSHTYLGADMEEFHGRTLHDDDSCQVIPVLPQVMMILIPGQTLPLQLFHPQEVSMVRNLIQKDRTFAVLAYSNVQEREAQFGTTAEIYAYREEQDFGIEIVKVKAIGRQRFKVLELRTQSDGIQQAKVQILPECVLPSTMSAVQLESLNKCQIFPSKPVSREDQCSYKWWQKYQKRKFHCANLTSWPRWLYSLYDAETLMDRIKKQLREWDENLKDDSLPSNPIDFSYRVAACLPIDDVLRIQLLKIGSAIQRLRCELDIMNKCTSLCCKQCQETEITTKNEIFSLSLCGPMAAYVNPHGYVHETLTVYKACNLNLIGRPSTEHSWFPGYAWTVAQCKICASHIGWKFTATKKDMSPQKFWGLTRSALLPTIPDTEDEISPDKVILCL

Activity [1]: Active | Activity [4]: Active | Activity [6]: Active | Activity [8]: Active | Activity [9]: inactive | Activity [11]: Active | pIC50 [12]: 7.84 | pIC50 [13]: 8.13 | Activity [14]: Active | pIC50 [15]: 6.92 | Activity [16]: > 80%
SMILES: O=C(CCC(=O)N1CCN(Cc2ccc(NC(=O)c3n[nH]cc3Nc3ncnc4[nH]ccc34)cc2)CC1)NCCNc1cccc2c1C(=O)N(C1CCC(=O)NC1=O)C2=O (stereo unspecified)
pIC50 [2]: 5.10 | Activity [3]: 36% | Activity [5]: 52.76% | Activity [7]: 50.15% | Activity [10]: 27.72%
